# Reference: ChEMBL document CHEMBL4680084, “New β-Lactam Derivatives Modulate Cell Adhesion and Signaling Mediated by RGD-Binding and Leukocyte Integrins” (J Med Chem, 2016)
# The source made the active and inactive calls. No cut-off for these calls is given here.
# What was measured:
# [1] = molecular target: Integrin alpha-L/beta-2 (LFA-1) (Homo sapiens, UniProt P05107+P20701); experiment: Antagonist activity at alphaLbeta2 in human Jurkat E6.1 cells assessed as reduction in cell adhesion to ICAM1 pre-incubated for 30 mins before ICAM1 and further incubated for 30 mins by […]; format: cell-based
# Method in brief: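 Jurkat E6.1 cells labelled with CellTracker green CMFDA (12.5 µM, 30 min, 37 °C), washed, then pre-incubated 30 min at 37 °C with compound or methanol. Plated at 500,000/well on VCAM-1 (α4β1) or ICAM-1 (αLβ2) coated wells (5 µg/mL) for 30 min at 37 °C. Cells lysed in 0.5% Triton X-100; fluorescence read Ex485/Em535. Quadruplicate, at least three repeats.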
# Integrin alpha-V/beta-5 [2] = molecular target: T1, Integrin alpha-V/beta-5 (Homo sapiens, UniProt P06756+P18084); experiment: Inhibition of fibrinogen binding to alphaVbeta5 isolated form human mCf7 cells incubated for 1 hr by […] competitive solid-phase binding assay
# Integrin alpha-V/beta-3 = Integrin alpha-V/beta-3 (Homo sapiens, UniProt P05106+P06756); experiment: Inhibition of fibronectin binding to human recombinant alphaVbeta3 expressed in HEK293 cells incubated for 1 hr by […] competitive solid-phase binding assay; format: cell-based
# Integrin alpha-5/beta-1 [3] = molecular target: T2, Integrin alpha-5/beta-1 (Homo sapiens, UniProt P05556+P08648); experiment: Agonist activity at alpha5beta1 in human K562 cells assessed as increase in cell adhesion to fibronectin at 10 ug/ml pre-incubated for 30 mins and further incubated for 1 hr in presence of integrin antagonist c(-RGDfV) by nitrophenyl-N-acetyl-beta-D-glucosaminide substrate based chromogenic assay; conditions: dose 10.0 µg/ml, time 90.0 min
# Method in brief: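 Agonist-coated wells (10 µg/mL in methanol). Cells pre-treated 10 min before plating with neutralizing anti-α5, anti-αv or anti-α4 antibody (10 µg/mL), or pre-incubated with c(-RGDfV) (1 µM). K562 plated at 50,000/well and Jurkat E6.1 at 500,000/well. Adhesion quantified as in the standard assay.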
# Integrin alpha-V/beta-6 [4] = molecular target: T3, Integrin alpha-V/beta-6 (Homo sapiens, UniProt P06756+P18564); experiment: Inhibition of fibronectin binding to alphaVbeta6 isolated form human HT-29 cells incubated for 1 hr by […] competitive solid-phase binding assay; format: tissue-based
# Integrin alpha-V/beta-5 [5] = molecular target: T1, Integrin alpha-V/beta-5; experiment: Agonist activity at alphaVbeta5 in human MCF7 cells assessed as increase in cell adhesion to fibrinogen pre-incubated for 30 mins before fibrinogen and further incubated for 1 hr by nitrophenyl-N-acetyl-beta-D-glucosaminide substrate based chromogenic assay
# Method in brief: (§1)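 Compound or methanol vehicle pre-incubated with cells for 30 min at room temperature. Cells then plated on wells coated overnight at 4 °C with fibronectin 10 µg/mL (SK-MEL-24, K562, HT-29) or fibrinogen 10 µg/mL (MCF7, HEL). Seeding was 50,000 cells/well, or 100000 for HEL. Adhesion ran 1 h at room temperature. Wells washed with 1% BSA/PBS. Adherent cells read by hexosaminidase substrate, absorbance 405 nm. Quadruplicate, at least three repeats.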
# HEL = experiment: Toxicity in human HEL cells assessed as induction of cell necrosis and/or apoptosis incubated for 3 hrs by annexin V-PE and 7-AAD staining based by flow cytometry
# Method in brief: (§2)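 After 3 h incubation, cells resuspended in complete medium and stained with annexin V-PE/7-AAD reagent for 20 min at room temperature in the dark. Flow cytometry sorted cells into viable, early apoptotic and late apoptotic/necrotic populations.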
# MCF7 = experiment: Toxicity in human MCF7 cells assessed as induction of cell necrosis and/or apoptosis incubated for 3 hrs by annexin V-PE and 7-AAD staining based by flow cytometry; conditions: mcf7, 3 h; method in brief: as §2
# Integrin alpha-V/beta-6 [6] = molecular target: T3, Integrin alpha-V/beta-6; experiment: Antagonist activity at alphaVbeta6 in human HT-29 cells assessed as reduction in cell adhesion to fibronectin pre-incubated for 30 mins before fibronectin and further incubated for 1 hr by nitrophenyl-N-acetyl-beta-D-glucosaminide substrate based chromogenic assay
# Method in brief: as §1, with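 “BSA/PBS.” for “BSA/PBS. Adherent cells read by hexosaminidase substrate, absorbance 405 nm.”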
# [7] = molecular target: T4, Integrin alpha-IIb/beta-3 (Homo sapiens, UniProt P05106+P08514); experiment: Agonist activity at alpha2bbeta3 in human K562 cells assessed as increase in cell adhesion to fibrinogen pre-incubated for 30 mins and further incubated for 1 hr in presence of alpha2bbeta3 antagonist Tirofiban by nitrophenyl-N-acetyl-beta-D-glucosaminide substrate based chromogenic assay; conditions: time 90.0 min
# Integrin alpha-5/beta-1 [8] = molecular target: T2, Integrin alpha-5/beta-1; experiment: Inhibition of fibronectin binding to alpha5beta1 isolated from human K562 cells incubated for 1 hr by […] competitive solid-phase binding assay; format: tissue-based
# Method in brief: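 Plates coated overnight at 4 °C in carbonate buffer pH 9.6 with fibronectin 0.5 µg/mL (αvβ3, αvβ6, α5β1), fibrinogen 10 µg/mL (αIIbβ3, αvβ5) or ICAM-1 (αLβ2). Blocked 1 h in buffer containing Ca/Mg/Mn 1 mM each and 1% BSA. Purified integrin (3–10 µg/mL) incubated with compound (10⁻⁴–10⁻¹⁰ M) 1 h at room temperature. Bound integrin detected with primary antibody then AlexaFluor488 secondary, Ex485/Em535. Duplicate, at least three repeats.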
# Integrin alpha-V/beta-6 [9] = molecular target: T3, Integrin alpha-V/beta-6; experiment: Agonist activity at alphaVbeta6 in human HT-29 cells assessed as increase in cell adhesion to fibronectin pre-incubated for 30 mins before fibronectin and further incubated for 1 hr by nitrophenyl-N-acetyl-beta-D-glucosaminide substrate based chromogenic assay; method in brief: as §1
# [10] = molecular target: T4, Integrin alpha-IIb/beta-3; experiment: Agonist activity at alpha2bbeta3 in human HEL cells assessed as increase in cell adhesion to fibrinogen pre-incubated for 30 mins before fibrinogen and further incubated for 1 hr by nitrophenyl-N-acetyl-beta-D-glucosaminide substrate based chromogenic assay
# Method in brief: as §1, with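 “BSA/PBS.” for “BSA/PBS. Adherent cells read by hexosaminidase substrate, absorbance 405 nm.”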
# HT-29 = experiment: Toxicity in human HT-29 cells assessed as induction of cell necrosis and/or apoptosis incubated for 3 hrs by annexin V-PE and 7-AAD staining based by flow cytometry; conditions: ht-29, 3 h; method in brief: as §2
# Integrin alpha-5/beta-1 [11] = molecular target: T2, Integrin alpha-5/beta-1; experiment: Agonist activity at alpha5beta1 in human K562 cells assessed as increase in cell adhesion to fibronectin pre-incubated for 30 mins before fibronectin and further incubated for 1 hr by nitrophenyl-N-acetyl-beta-D-glucosaminide substrate based chromogenic assay; method in brief: as §1
# Integrin alpha-5/beta-1 [12] = molecular target: T2, Integrin alpha-5/beta-1; experiment: Agonist activity at alpha5beta1 in human K562 cells assessed as assessed as increase in ERK1/2 phosphorylation at 1 to 100 nM by Western blot analysis; format: cell-based; conditions: filed as agonist, dose 1-100 nM
# Integrin alpha-V/beta-5 [13] = molecular target: T1, Integrin alpha-V/beta-5; experiment: Antagonist activity at alphaVbeta5 in human MCF7 cells assessed as reduction in cell adhesion to fibrinogen pre-incubated for 30 mins before fibrinogen and further incubated for 1 hr by nitrophenyl-N-acetyl-beta-D-glucosaminide substrate based chromogenic assay
# Method in brief: as §1, with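 “BSA/PBS.” for “BSA/PBS. Adherent cells read by hexosaminidase substrate, absorbance 405 nm.”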
# K562 = experiment: Toxicity in human K562 cells assessed as induction of cell necrosis and/or apoptosis incubated for 3 hrs by annexin V-PE and 7-AAD staining based by flow cytometry; conditions: k562, 3 h; method in brief: as §2
# SK-MEL-24 = experiment: Toxicity in human SK-MEL-24 cells assessed as induction of cell necrosis and/or apoptosis incubated for 3 hrs by annexin V-PE and 7-AAD staining based by flow cytometry; conditions: sk-mel-24, 3 h; method in brief: as §2
SMILES,IC50 [1] [nM],IC50 (Integrin alpha-V/beta-5 [2]) [nM],IC50 (Integrin alpha-V/beta-3) [nM],IC50 (Integrin alpha-V/beta-6 [4]) [nM],EC50 (Integrin alpha-V/beta-5 [5]) [nM],Activity (HEL),Activity (MCF7),IC50 (Integrin alpha-V/beta-6 [6]) [nM],Activity ([7]; filed as agonist),IC50 (Integrin alpha-5/beta-1 [8]) [nM],EC50 (Integrin alpha-V/beta-6 [9]) [nM],EC50 [10] [nM],Activity (HT-29),EC50 (Integrin alpha-5/beta-1 [11]) [nM],Activity (Integrin alpha-5/beta-1 [12]),IC50 (Integrin alpha-V/beta-5 [13]) [nM],Activity (K562),Activity (SK-MEL-24),Activity (Integrin alpha-5/beta-1 [3]; filed as agonist),other results
Nc1ccc(CNC(=O)N2C(=O)CC2CC(=O)O)cc1.O=C(O)C(F)(F)F (configuration not stated),0.39,> 1000,9.9,> 1000,> 5000,Non-Toxic,Non-Toxic,> 5000,Active,9.7,> 5000,> 5000,Non-Toxic,44.5,Active,> 5000,Non-Toxic,Non-Toxic,,Activity (Integrin alpha-5/beta-1 [3]): inactive
NCc1ccc(NC(=O)N2C(=O)CC2CC(=O)NCCC(=O)O)cc1.O=C(O)C(F)(F)F (configuration not stated),> 5000,> 1000,> 1000,> 1000,> 5000,Non-Toxic,Non-Toxic,> 5000,,5.5,> 5000,1560,Non-Toxic,6.7,Dose-dependent effect,> 5000,Non-Toxic,Non-Toxic,Active,Activity [7]: inactive
Cc1ccccc1NC(=O)N1C(=O)CC1CC(=O)NCC(=O)O (configuration not stated),> 5000,> 1000,> 1000,> 1000,> 5000,Non-Toxic,Non-Toxic,> 5000,Active,52,> 5000,> 5000,Non-Toxic,9.9,Dose-dependent effect,> 5000,Non-Toxic,Non-Toxic,Active,
